The text below walks through data of ChEMBL document CHEMBL3217529, “Carbocyclic 5'-nor "reverse" fleximers. Design, synthesis, and preliminary biological activity” (Medchemcomm, 2011).

One data set relates to Vaccinia virus. The data set can be described thus: Antiviral activity against Vaccinia virus infected in human HEL cells assessed as inhibition of virus-induced cytopathicity. It counts as functional, organism-based. As to conditions: Orthopoxvirus vaccinia. A general note: Protection from cytopathic effect is a common read-out in antiviral testing.
Data set [1] can be described thus: Cytotoxicity against African green monkey Vero cells assessed as concentration required to cause microscopically visible alternation of cell morphology. Type of data set: cell-based. The settings on record: chlorocebus sabaeus. Summed up: (§1)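 Confluent cultures (MDCK nearly confluent) exposed to 5-fold serial compound dilutions alongside the antiviral assays. MCC is the lowest concentration producing a microscopically visible change in cell morphology.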

Data set [2] deals with Vesicular stomatitis virus. Nature of the data set: Antiviral activity against Vesicular stomatitis virus infected in human HeLa cells assessed as inhibition of virus-induced cytopathicity. It counts as functional, organism-based.
For data set [3], the system named is Human betaherpesvirus 5. The data set can be described thus: Antiviral activity against human cytomegalovirus Davis infected in human HEL cells assessed as inhibition of virus-induced cytopathicity after 7 days by Giemsa staining-based microscopic analysis. It counts as functional, organism-based. As to conditions: Human betaherpesvirus 5, Davis, 168 h. Summed up: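 Confluent HEL fibroblasts were infected with 100 PFU per well. After 2 h, residual virus was removed and compound-containing medium was added, in duplicate. At 7 days at 37 °C, cells were ethanol-fixed and Giemsa-stained, and cytopathogenicity was assessed microscopically.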

The nature of data set [4]: Cytotoxicity against human HeLa cells assessed as concentration required to cause microscopically visible alternation of cell morphology. It counts as cell-based. Summed up: as §1
The test system of data set [5] is Mammalian orthoreovirus 1. Nature of the data set: Antiviral activity against Reovirus 1 infected in African green monkey Vero cells assessed as inhibition of virus-induced cytopathicity. Type of data set: functional, cell-based. The settings on record: Mammalian orthoreovirus 1, Vero.
In another data set the test system is Punta Toro virus. The data set can be described thus: Antiviral activity against Punta Toro virus infected in African green monkey Vero cells assessed as inhibition of virus-induced cytopathicity. Type of data set: functional, organism-based.
The next data set deals with Influenza B virus. Nature of the data set: Antiviral activity against Influenza B virus infected in MDCK cells assessed as inhibition of virus-induced cytopathicity. Type of data set: functional, organism-based.
Data set [6] has as its system Human alphaherpesvirus 1. Nature of the data set: Antiviral activity against thymidine kinase-deficient Herpes simplex virus type 1 infected in human HEL cells assessed as inhibition of virus-induced cytopathicity. It counts as functional, organism-based. The settings on record: Human alphaherpesvirus 1, HEL.
Data set [7] concerns Vesicular stomatitis virus. Nature of the data set: Antiviral activity against Vesicular stomatitis virus infected in human HEL cells assessed as inhibition of virus-induced cytopathicity. It counts as functional, organism-based.
In another data set the test system is Influenza A virus H3N2. The data set can be described thus: Antiviral activity against Influenza A virus H3N2 infected in MDCK cells assessed as inhibition of virus-induced cytopathicity. It counts as functional, organism-based.
Data set [8] can be described thus: Cytotoxicity against human HEL cells assessed as concentration required to cause microscopically visible alternation of cell morphology. Type of data set: cell-based. Summed up:
as §1

The test system of data set [9] is Coxsackievirus B4. The data set can be described thus: Antiviral activity against Coxsackievirus B4 infected in human HeLa cells assessed as inhibition of virus-induced cytopathicity. It counts as functional, organism-based. The settings on record: Enterovirus B. An outline of the steps: (§2)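 Confluent cell monolayers in 96-well plates inoculated with 100 CCID50 of virus alongside 5-fold serial dilutions of compound. Cytopathicity scored once it was complete in untreated infected controls.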

The test system of data set [10] is Human betaherpesvirus 5. Nature of the data set: Antiviral activity against human cytomegalovirus AD169 infected in human HEL cells assessed as inhibition of virus-induced cytopathicity after 7 days by Giemsa staining-based microscopic analysis. As to conditions: Human betaherpesvirus 5, AD169, HEL, 168 h. It counts as functional, organism-based. An outline of the steps:
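Confluent HEL fibroblasts infected with HCMV AD-169 or Davis at 100 PFU/well for 2 h, then residual virus removed. Medium with graded compound concentrations added, in duplicate. After 7 days at 37 °C, cells ethanol-fixed and Giemsa-stained, and cytopathogenicity read microscopically. EC50 taken from plots of % cytopathogenicity versus concentration.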

Another data set concerns Human respirovirus 3. The data set can be described thus: Antiviral activity against Parainfluenza virus 3 infected in African green monkey Vero cells assessed as inhibition of virus-induced cytopathicity. It counts as functional, organism-based. As to conditions: Human respirovirus 3, Vero. Summed up:
as §2

For data set [11], the system named is Human alphaherpesvirus 1. The data set can be described thus: Antiviral activity against Herpes simplex virus type 1 KOS infected in human HEL cells assessed as inhibition of virus-induced cytopathicity. The settings on record: Human alphaherpesvirus 1, KOS. It counts as functional, organism-based.
The test system of a further data set is Sindbis virus. Nature of the data set: Antiviral activity against Sindbis virus infected in African green monkey Vero cells assessed as inhibition of virus-induced cytopathicity. Type of data set: functional, organism-based.
For data set [12], the system named is Human alphaherpesvirus 3. The data set can be described thus: Antiviral activity against thymidine kinase-deficient Varicella-zoster virus 07-1 infected in human HEL cells assessed as reduction of viral plaque formation after 5 days. As to conditions: Human alphaherpesvirus 3, 07-1, HEL, 120 h. Type of data set: functional, organism-based. Summed up: (§3)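 Confluent HEL cells were inoculated with 20 PFU per well. After 2 h, residual virus was removed and compound dilutions were added, in duplicate.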

The subject of data set [13] is Human immunodeficiency virus 1. The data set can be described thus: Antiviral activity against HIV-1 3B infected in human CEM cells assessed as inhibition of virus-induced giant cell formation after 4 days by microscopic analysis. Type of data set: functional, organism-based. As to conditions: Human immunodeficiency virus 1, 3B, CCRF-CEM, 96 h. An outline of the steps: (§4)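 CEM cells (~3 × 10^5 cells per cm3) were infected with 100 CCID50 of virus per mL and seeded into wells containing compound dilutions. After 4 days at 37 °C, giant cell formation was examined microscopically.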

A short description of data set [14]: Cytotoxicity against MDCK cells assessed as concentration required to cause microscopically visible alternation of cell morphology. Type of data set: cell-based, Canis lupus familiaris. As to conditions: dog. Summed up:
as §1

For a further data set, the system named is Influenza A virus. The data set can be described thus: Antiviral activity against Influenza A virus H1N1 infected in MDCK cells assessed as inhibition of virus-induced cytopathicity. It counts as functional, organism-based.
Data set [15] has as its system Human alphaherpesvirus 3. The data set can be described thus: Antiviral activity against wild type Varicella-zoster virus Oka infected in human HEL cells assessed as reduction of viral plaque formation after 5 days. As to conditions: Human alphaherpesvirus 3, strain Oka vaccine, 120 h. It counts as functional, organism-based. An outline of the steps:
as §3

Data set [16] relates to Coxsackievirus B4. Nature of the data set: Antiviral activity against Coxsackievirus B4 infected in African green monkey Vero cells assessed as inhibition of virus-induced cytopathicity. Type of data set: functional, organism-based. As to conditions: Enterovirus B.
The subject of data set [17] is Human immunodeficiency virus 2. The data set can be described thus: Antiviral activity against HIV-2 ROD infected in human CEM cells assessed as inhibition of virus-induced giant cell formation after 4 days by microscopic analysis. Type of data set: functional, organism-based. As to conditions: Human immunodeficiency virus 2, ISOLATE ROD, CCRF-CEM, 96 h. Summed up:
as §4

The subject of data set [18] is Respiratory syncytial virus. The data set can be described thus: Antiviral activity against Respiratory syncytial virus infected in human HeLa cells assessed as inhibition of virus-induced cytopathicity. It counts as functional, organism-based.
The subject of the next data set is Human alphaherpesvirus 2. The data set can be described thus: Antiviral activity against Herpes simplex virus type 2 G infected in human HEL cells assessed as inhibition of virus-induced cytopathicity. It counts as functional, organism-based. The settings on record: Human alphaherpesvirus 2, strain G.

For `O=c1[nH]c(=O)n(C2C=CC(O)C2)cc1-c1cccs1` (stereo unspecified), the EC50 with Vaccinia virus was above 4 µM; in data set [2], 4 µM; with Human betaherpesvirus 5 [3], 1.8 µM; in data set [5], above 4 µM; in the data set with Punta Toro virus it was above 4 µM; in the data set on Influenza B virus, above 0.8 µM. Besides, the EC50 was above 4 µM with Human alphaherpesvirus 1 [6]; above 4 µM in data set [7]; above 0.8 µM in the data set on Influenza A virus H3N2; above 4 µM in the data set on Coxsackievirus B4 [9]; 1.8 µM with Human betaherpesvirus 5 [10]; above 4 µM in the data set on Human respirovirus 3. Moreover, the EC50 in the data set on Human alphaherpesvirus 1 [11] was above 4 µM; in the data set on Sindbis virus, above 4 µM; with Human alphaherpesvirus 3 [12] it was 1.6 µM; in data set [13], above 2 µM; in the data set on Influenza A virus, above 0.8 µM; in the data set on Human alphaherpesvirus 3 [15], 1.6 µM. Moreover, the EC50 is above 4 µM in the data set with Coxsackievirus B4 [16], above 2 µM in [17], above 4 µM in data set [18] and above 4 µM in the data set on Human alphaherpesvirus 2. Besides, the MCC was 20 µM in [1], 20 µM in data set [4], at least 4 µM in [8] and 4 µM in data set [14].
Consider `O=c1[nH]c(=O)n(C2C=CC(O)C2)cc1-c1ccco1` (stereo unspecified), for which the 50% effective concentration (EC50) was above 100 µM in the data set on Vaccinia virus; above 100 µM in data set [2]; 100 µM in data set [5]; 20 µM in the data set on Punta Toro virus; above 100 µM in the data set on Human alphaherpesvirus 1 [6]; above 100 µM in data set [7]. Further, the EC50 (in the data set with Coxsackievirus B4 [9]; with Human respirovirus 3; in the data set with Human alphaherpesvirus 1 [11]; in data set [13]; with Coxsackievirus B4 [16]; in data set [17]) was above 100 µM each time. Further, the EC50 (in data set [18]; with Human alphaherpesvirus 2) was above 100 µM each time. Besides, the MCC in data set [1], in data set [4] and in data set [8] was above 100 µM throughout.
Consider `O=c1[nH]c(=O)n(C2C=CC(O)C2)cc1-c1cncs1` (stereo unspecified), for which the EC50 in the data set with Vaccinia virus was above 100 µM; in data set [2], above 100 µM; in the data set with Human betaherpesvirus 5 [3], above 20 µM; in [5] it was above 100 µM; with Punta Toro virus, above 100 µM; in the data set on Influenza B virus, above 20 µM. Besides, the EC50 in the data set on Human alphaherpesvirus 1 [6] was above 100 µM; in data set [7], above 100 µM; in the data set with Influenza A virus H3N2 it was above 20 µM; in the data set with Coxsackievirus B4 [9] it was above 100 µM; with Human betaherpesvirus 5 [10] it was above 20 µM; with Human respirovirus 3 it was above 100 µM. For the same molecule, the EC50 in the data set with Human alphaherpesvirus 1 [11] was above 100 µM; with Sindbis virus, above 100 µM; in the data set with Human alphaherpesvirus 3 [12], 47 µM; in data set [13] it was above 50 µM; with Influenza A virus it was above 20 µM; in the data set with Human alphaherpesvirus 3 [15], 47 µM. In addition, the EC50 in the data set with Coxsackievirus B4 [16] is above 100 µM; in data set [17], above 50 µM; in data set [18], above 100 µM; in the data set with Human alphaherpesvirus 2, above 100 µM. The MCC is above 100 µM in [1], above 100 µM in data set [4], at least 100 µM in data set [8] and 100 µM in data set [14].
`NC(=O)c1ncn([C@@H]2O[C@H](CO)[C@@H](O)[C@H]2O)n1` [RIBAVIRIN]: the EC50 with Vaccinia virus was above 250 µM; in data set [5], above 250 µM; in the data set on Human alphaherpesvirus 1 [11] it was above 250 µM; in the data set with Sindbis virus it was above 250 µM; in data set [13] it was above 50 µM; with Coxsackievirus B4 [16] it was above 250 µM. Besides, the concentration for a half-maximal effect (EC50) is above 50 µM in data set [17] and above 250 µM with Human alphaherpesvirus 2. In addition, the MCC in data set [1] was above 250 µM; in [4], above 250 µM; in data set [8] it was above 250 µM; in data set [14] it was above 100 µM.

One may read the EC50 as the concentration giving half of the maximal effect.
